Measured values: ChEMBL document CHEMBL3853327 (J Med Chem, 2016)

Experiments:
[1] = test system: Human immunodeficiency virus 1; test: Antiviral activity against HIV1 3B harboring reverse transcriptase Y181C mutant infected in human MT4 cells assessed as protection against virus induced cytotoxicity after 5 days by MTT assay; format: functional, cell-based; conditions: Human immunodeficiency virus 1, 3B, MT4, 120 h
Method in brief: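 MTT cytopathicity assay in MT-4 cells (6 × 10^5 cells/mL). Compounds serially diluted 5-fold in triplicate wells, run in parallel on infected and mock-infected cells. Virus added at 100−300 CCID50 per well. Viability read spectrophotometrically at 540 and 690 nm after 5 days, using the median OD of three wells.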

[2] = AUC (0 to infinity) in Sprague-Dawley rat plasma at 16 mg/kg administered through oral gavage measured at 5 mins to 24 hrs post dosing by LC/MS analysis; format: ADME, organism-based; set-up: dose 16 mg/kg, time infinity, route oral; conditions: in vivo
Method in brief: (§1)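 Male Sprague-Dawley rats, ten randomly split into two groups (n = 5), single gavage dose of 8 or 16 mg·kg−1 in PEG 400/normal saline (70/30, V/V). Jugular sinus blood into heparinized tubes at 5 min to 24 h; plasma separated at 2200g for 8 min, stored −20 °C. Methanol precipitation with internal standard, LC-MS quantitation against plasma standard curves. Parameters reported as mean ± SD.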

[3] = Selectivity index, ratio of CC50 for human mock-infected MT4 cells to EC50 for wild type HIV1 3B harboring reverse transcriptase infected in human MT4 cells; format: toxicity, cell-based; conditions: MT4 cells (mock-infected for CC50, HIV-1 infected for EC50)
Method in brief: (§2)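 Selectivity index is CC50/EC50. CC50 is the concentration that reduces OD540 of mock-infected MT-4 cells by 50% in the 5-day MTT assay. EC50 is the 50% protection from virus-induced cytopathicity, measured in parallel on infected wells.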

[4] = Selectivity index, ratio of CC50 for human mock-infected MT4 cells to EC50 for HIV1 3B harboring reverse transcriptase Y188L mutant infected in human MT4 cells; format: toxicity, cell-based; conditions: MT4 cells (mock-infected for CC50, HIV-1 infected for EC50); method in brief: as §2
[5] = Selectivity index, ratio of CC50 for human mock-infected MT4 cells to EC50 for HIV1 3B harboring reverse transcriptase Y181C mutant infected in human MT4 cells; format: toxicity, cell-based; conditions: MT4 cells (mock-infected for CC50, HIV-1 infected for EC50); method in brief: as §2
[6] = test system: Mus musculus; test: Acute toxicity in Kunming mouse assessed as mortality at 2000 mg/kg, ig after 1 week; format: organism-based; conditions: in vivo, po, 168 h
Method in brief: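 Kunming mice (18−22 g), fasted 12 h, then given a single intragastric dose suspended in PEG-400 (100 or 200 mg·mL−1 for 1000 or 2000 mg·kg−1). Six mice per dose group, half male and half female. Deaths and body-weight gain followed for 1 week.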

[7] = AUMC (0 to t) in Sprague-Dawley rat plasma at 16 mg/kg administered through oral gavage measured at 5 mins to 24 hrs post dosing by LC/MS analysis; format: ADME, organism-based; conditions: in vivo; method in brief: as §1
[8] = test system: Human immunodeficiency virus 1; test: Fold resistance, ratio of IC50 for recombinant HIV1 reverse transcriptase K103N/Y181C double mutant to IC50 for wild type HIV1 reverse transcriptase
Method in brief: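 Ratio of mutant to WT IC50. Recombinant WT and K103N/Y181C RT were assayed with a kit: template plus DIG-dUTP, biotin-dUTP and dTTP, with or without inhibitor, 1 h at 37 °C. Product was captured on streptavidin, detected with anti-DIG-POD and ABTS, and read at 405 nm. IC50 is the concentration inhibiting biotin-dUTP incorporation by 50%.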

For `Cc1cc(C#N)cc(C)c1Oc1nc(NC2CCN(Cc3ccc(S(N)(=O)=O)cc3)CC2)nc2ccsc12`, the EC50 [1] was 3.2 nM, the AUC [2] was 1756.7 ng·h/mL and the selectivity ratio [3] was > 159000. The selectivity ratio [4] was > 70000, the selectivity ratio [5] was > 78100 and the Activity [6] was “Non-Toxic”. It also gave an AUMCt [7] of 5458.8 ug/L.hr and a Ratio IC50 [8] of 1.2.
